Measurements: ChEMBL document CHEMBL1955770, “Inhibition of S/G2 phase CDK4 reduces mitotic fidelity” (J Biol Chem, 2006)

Legend:
[1] = test system: Serine/threonine-protein kinase B-raf (Homo sapiens), P15056 [V600E]; assay: Inhibition of BRAF(V600E) at 1 uM
In short: (§1)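 Competition binding screen across a kinase panel with compound at 1 μM. Read-out is % competition. Kinases not hit at this concentration were scored '<50'. No Kd was determined for hits.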

[2] = biological target: Calcium/calmodulin-dependent protein kinase type II subunit alpha (Homo sapiens) (UniProt Q9UQM7); assay: Inhibition of CAMK2A at 1 uM; in short: as §1
[3] = biological target: TRAF2 and NCK-interacting protein kinase (Homo sapiens) (UniProt Q9UKE5); assay: Inhibition of TNIK at 1 uM
Chain of TRAF2 and NCK-interacting protein kinase (Homo sapiens) (Q9UKE5 whole entry, looked up): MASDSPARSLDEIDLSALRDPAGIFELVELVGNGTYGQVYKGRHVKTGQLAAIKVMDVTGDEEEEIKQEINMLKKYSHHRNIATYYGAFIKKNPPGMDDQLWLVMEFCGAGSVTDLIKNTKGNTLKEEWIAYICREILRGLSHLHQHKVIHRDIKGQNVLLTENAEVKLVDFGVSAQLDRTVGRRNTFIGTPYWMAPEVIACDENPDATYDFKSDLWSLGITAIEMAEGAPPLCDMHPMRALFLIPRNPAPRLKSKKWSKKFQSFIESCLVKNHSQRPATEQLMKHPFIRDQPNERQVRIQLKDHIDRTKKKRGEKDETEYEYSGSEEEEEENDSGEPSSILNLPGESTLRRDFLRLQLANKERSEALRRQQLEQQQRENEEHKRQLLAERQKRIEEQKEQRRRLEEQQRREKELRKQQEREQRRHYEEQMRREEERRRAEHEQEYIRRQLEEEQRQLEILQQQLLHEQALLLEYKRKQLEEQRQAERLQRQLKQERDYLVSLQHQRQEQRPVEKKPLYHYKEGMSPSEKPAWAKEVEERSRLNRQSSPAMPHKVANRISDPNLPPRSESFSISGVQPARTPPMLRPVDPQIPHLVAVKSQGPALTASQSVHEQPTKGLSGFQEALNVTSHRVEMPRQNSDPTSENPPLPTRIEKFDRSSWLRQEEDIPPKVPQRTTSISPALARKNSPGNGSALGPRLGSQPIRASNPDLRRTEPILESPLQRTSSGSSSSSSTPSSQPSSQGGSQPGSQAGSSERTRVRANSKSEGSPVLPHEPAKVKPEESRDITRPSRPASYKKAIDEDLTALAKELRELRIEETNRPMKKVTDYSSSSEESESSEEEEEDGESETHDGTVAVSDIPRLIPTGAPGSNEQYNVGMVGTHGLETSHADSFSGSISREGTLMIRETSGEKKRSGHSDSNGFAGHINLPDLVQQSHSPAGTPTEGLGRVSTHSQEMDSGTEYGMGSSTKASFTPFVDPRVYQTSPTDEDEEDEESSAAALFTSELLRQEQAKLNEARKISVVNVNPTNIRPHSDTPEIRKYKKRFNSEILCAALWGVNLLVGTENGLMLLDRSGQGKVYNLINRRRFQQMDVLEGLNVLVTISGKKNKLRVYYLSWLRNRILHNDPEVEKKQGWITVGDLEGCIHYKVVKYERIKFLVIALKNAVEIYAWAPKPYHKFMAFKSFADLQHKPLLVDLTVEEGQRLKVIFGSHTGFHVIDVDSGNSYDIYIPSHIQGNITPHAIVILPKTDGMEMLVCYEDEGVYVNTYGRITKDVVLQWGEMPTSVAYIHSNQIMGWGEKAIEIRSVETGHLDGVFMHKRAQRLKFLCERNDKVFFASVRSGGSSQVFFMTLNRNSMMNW

[4] = biological target: Leukocyte tyrosine kinase receptor (Homo sapiens) (UniProt P29376); assay: Inhibition of LTK at 1 uM
[5] = biological target: Fibroblast growth factor receptor 1 (Homo sapiens) (UniProt P11362); assay: Inhibition of FGFR1 at 1 uM
[6] = biological target: Serine/threonine-protein kinase 16 (Homo sapiens) (UniProt O75716); assay: Inhibition of STK16 at 1 uM
[7] = biological target: Tyrosine-protein kinase Fes/Fps (Homo sapiens) (UniProt P07332); assay: Inhibition of FES at 1 uM
[8] = biological target: Protein-tyrosine kinase 2-beta (Homo sapiens) (UniProt Q14289); assay: Inhibition of PTK2B at 1 uM
[9] = biological target: Tyrosine-protein kinase Yes (Homo sapiens) (UniProt P07947); assay: Inhibition of YES at 1 uM
[10] = biological target: Vascular endothelial growth factor receptor 2 (Homo sapiens) (UniProt P35968); assay: Inhibition of VEGFR2 at 1 uM
[11] = biological target: Serine/threonine-protein kinase 17A (Homo sapiens) (UniProt Q9UEE5); assay: Inhibition of STK17A at 1 uM
[12] = biological target: Calcium/calmodulin-dependent protein kinase type 1G (Homo sapiens) (UniProt Q96NX5); assay: Inhibition of CAMK1G at 1 uM; in short: as §1
[13] = biological target: Ephrin type-A receptor 8 (Homo sapiens) (UniProt P29322); assay: Inhibition of EPHA8 at 1 uM
[14] = biological target: Mitogen-activated protein kinase 10 (Homo sapiens) (UniProt P53779); assay: Inhibition of JNK3 at 1 uM
[15] = biological target: Ephrin type-A receptor 6 (Homo sapiens) (UniProt Q9UF33); assay: Inhibition of EPHA6 at 1 uM
[16] = biological target: Myotonin-protein kinase (Homo sapiens) (UniProt Q09013); assay: Inhibition of DMPK at 1 uM
[17] = biological target: Cyclin-dependent kinase 5 (Homo sapiens) (UniProt Q00535); assay: Inhibition of CDK5 at 1 uM
Chain of Cyclin-dependent kinase 5 (Homo sapiens) (Q00535 whole entry, looked up): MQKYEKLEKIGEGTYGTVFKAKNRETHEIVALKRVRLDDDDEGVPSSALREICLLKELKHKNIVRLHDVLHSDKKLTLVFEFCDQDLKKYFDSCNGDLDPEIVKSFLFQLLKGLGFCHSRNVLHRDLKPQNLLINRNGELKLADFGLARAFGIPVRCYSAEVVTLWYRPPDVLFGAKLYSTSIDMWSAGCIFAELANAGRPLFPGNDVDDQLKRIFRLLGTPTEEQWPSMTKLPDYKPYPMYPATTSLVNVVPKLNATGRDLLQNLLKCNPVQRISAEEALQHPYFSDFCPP

[18] = biological target: Dual specificity protein kinase TTK (Homo sapiens) (UniProt P33981); assay: Inhibition of TTK at 1 uM
[19] = biological target: Tyrosine-protein kinase CSK (Homo sapiens) (UniProt P41240); assay: Inhibition of CSK at 1 uM
[20] = biological target: BMP-2-inducible protein kinase (Homo sapiens) (UniProt Q9NSY1); assay: Inhibition of BIKE at 1 uM; in short: as §1
[21] = biological target: Serine/threonine-protein kinase ULK3 (Mus musculus) (UniProt Q3U3Q1); assay: Inhibition of mouse ULK3 at 1 uM
[22] = biological target: Aurora kinase A (Homo sapiens) (UniProt O14965); assay: Inhibition of AURKA at 1 uM; in short: as §1
[23] = biological target: Serine/threonine-protein kinase Nek2 (Homo sapiens) (UniProt P51955); assay: Inhibition of NEK2 at 1 uM
[24] = biological target: Phosphorylase b kinase gamma catalytic chain, skeletal muscle/heart isoform (Homo sapiens) (UniProt Q16816); assay: Inhibition of PHKG1 at 1 uM
[25] = biological target: Tyrosine-protein kinase JAK2 (Homo sapiens) (UniProt O60674); assay: Inhibition of JAK2(Kin.Dom.2) at 1 uM
Chain of Tyrosine-protein kinase JAK2 (Homo sapiens) (O60674 whole entry): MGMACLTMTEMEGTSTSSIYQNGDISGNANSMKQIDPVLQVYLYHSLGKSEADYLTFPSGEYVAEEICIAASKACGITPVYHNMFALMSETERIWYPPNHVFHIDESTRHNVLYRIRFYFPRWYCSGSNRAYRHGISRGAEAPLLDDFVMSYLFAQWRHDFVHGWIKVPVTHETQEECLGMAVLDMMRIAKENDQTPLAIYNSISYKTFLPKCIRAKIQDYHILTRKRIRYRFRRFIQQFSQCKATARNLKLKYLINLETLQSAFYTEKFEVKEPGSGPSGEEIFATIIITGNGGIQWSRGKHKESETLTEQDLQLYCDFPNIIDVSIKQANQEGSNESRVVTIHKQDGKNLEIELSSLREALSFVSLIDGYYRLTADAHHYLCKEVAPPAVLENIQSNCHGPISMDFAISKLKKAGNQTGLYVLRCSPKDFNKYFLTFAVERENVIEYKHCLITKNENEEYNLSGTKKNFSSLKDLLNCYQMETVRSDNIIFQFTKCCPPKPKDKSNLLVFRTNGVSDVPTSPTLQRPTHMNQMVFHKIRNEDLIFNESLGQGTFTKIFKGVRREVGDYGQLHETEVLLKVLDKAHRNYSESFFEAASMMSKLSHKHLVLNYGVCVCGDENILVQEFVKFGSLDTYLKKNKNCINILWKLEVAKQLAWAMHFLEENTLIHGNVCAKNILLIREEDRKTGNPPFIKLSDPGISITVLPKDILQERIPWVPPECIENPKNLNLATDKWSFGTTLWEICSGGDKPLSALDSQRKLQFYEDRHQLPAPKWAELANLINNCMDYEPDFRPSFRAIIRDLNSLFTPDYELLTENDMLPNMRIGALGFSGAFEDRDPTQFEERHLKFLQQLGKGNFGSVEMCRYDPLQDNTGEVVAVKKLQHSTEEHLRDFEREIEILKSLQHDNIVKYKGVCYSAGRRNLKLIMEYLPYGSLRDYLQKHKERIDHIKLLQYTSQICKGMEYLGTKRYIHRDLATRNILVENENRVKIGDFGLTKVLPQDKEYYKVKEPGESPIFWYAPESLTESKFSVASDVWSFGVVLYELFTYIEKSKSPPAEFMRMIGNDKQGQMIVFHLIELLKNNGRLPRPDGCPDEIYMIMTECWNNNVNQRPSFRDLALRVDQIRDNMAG

[26] = biological target: Ephrin type-B receptor 1 (Homo sapiens) (UniProt P54762); assay: Inhibition of EPHB1 at 1 uM
[27] = biological target: Calcium/calmodulin-dependent protein kinase kinase 1 (Homo sapiens) (UniProt Q8N5S9); assay: Inhibition of CAMKK1 at 1 uM
[28] = biological target: MAP kinase-interacting serine/threonine-protein kinase 2 (Homo sapiens) (UniProt Q9HBH9); assay: Inhibition of MKNK2 at 1 uM
[29] = biological target: Cytoplasmic tyrosine-protein kinase BMX (Homo sapiens) (UniProt P51813); assay: Inhibition of BMX at 1 uM; in short: as §1
[30] = biological target: Tyrosine-protein kinase ABL2 (Homo sapiens) (UniProt P42684); assay: Inhibition of ABL2 at 1 uM; in short: as §1
[31] = biological target: Calcium/calmodulin-dependent protein kinase type 1 (Homo sapiens) (UniProt Q14012); assay: Inhibition of CAMK1 at 1 uM; in short: as §1
[32] = biological target: Serine/threonine-protein kinase PAK 4 (Homo sapiens) (UniProt O96013); assay: Inhibition of PAK4 at 1 uM
[33] = biological target: Serine/threonine-protein kinase PLK4 (Homo sapiens) (UniProt O00444); assay: Inhibition of PLK4 at 1 uM
Chain of Serine/threonine-protein kinase PLK4 (Homo sapiens) (O00444 whole entry): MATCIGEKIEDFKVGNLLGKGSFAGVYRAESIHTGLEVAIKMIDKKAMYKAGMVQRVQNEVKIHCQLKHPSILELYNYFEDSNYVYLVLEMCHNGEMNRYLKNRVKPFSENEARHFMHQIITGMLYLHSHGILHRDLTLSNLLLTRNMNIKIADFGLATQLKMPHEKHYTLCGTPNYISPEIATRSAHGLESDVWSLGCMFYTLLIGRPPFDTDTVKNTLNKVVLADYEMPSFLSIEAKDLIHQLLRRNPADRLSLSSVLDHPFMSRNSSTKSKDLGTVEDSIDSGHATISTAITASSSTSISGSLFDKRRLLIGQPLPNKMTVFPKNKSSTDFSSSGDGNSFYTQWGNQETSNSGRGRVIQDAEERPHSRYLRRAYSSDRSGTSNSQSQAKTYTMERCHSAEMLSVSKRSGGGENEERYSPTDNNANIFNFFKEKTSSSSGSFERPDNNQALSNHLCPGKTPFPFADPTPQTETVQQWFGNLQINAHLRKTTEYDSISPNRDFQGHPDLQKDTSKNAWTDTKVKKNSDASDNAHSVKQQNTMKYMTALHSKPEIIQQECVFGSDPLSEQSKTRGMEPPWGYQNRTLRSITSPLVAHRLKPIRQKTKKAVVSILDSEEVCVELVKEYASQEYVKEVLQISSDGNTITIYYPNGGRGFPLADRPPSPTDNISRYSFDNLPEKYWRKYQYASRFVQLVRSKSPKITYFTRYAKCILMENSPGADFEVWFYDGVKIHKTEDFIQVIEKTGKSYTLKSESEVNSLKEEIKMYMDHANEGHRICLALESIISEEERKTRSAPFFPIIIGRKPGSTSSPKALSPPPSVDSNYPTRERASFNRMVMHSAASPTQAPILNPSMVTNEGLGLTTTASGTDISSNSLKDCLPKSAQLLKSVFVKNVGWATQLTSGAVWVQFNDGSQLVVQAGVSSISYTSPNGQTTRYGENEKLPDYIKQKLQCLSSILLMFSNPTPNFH

[34] = biological target: Tyrosine-protein kinase ITK/TSK (Homo sapiens) (UniProt Q08881); assay: Inhibition of ITK at 1 uM
[35] = biological target: Serine/threonine-protein kinase 4 (Homo sapiens) (UniProt Q13043); assay: Inhibition of STK4 at 1 uM
[36] = biological target: Ribosomal protein S6 kinase alpha-5 (Homo sapiens) (UniProt O75582); assay: Inhibition of RPS6KA5 Kin.Dom.1 at 1 uM
[37] = biological target: Ribosomal protein S6 kinase alpha-3 (Homo sapiens) (UniProt P51812); assay: Inhibition of RPS6KA3 Kin.Dom.1 at 1 uM
[38] = biological target: Cyclin-dependent kinase 16 (Homo sapiens) (UniProt Q00536); assay: Inhibition of PCTK1 at 1 uM
[39] = biological target: Death-associated protein kinase 3 (Homo sapiens) (UniProt O43293); assay: Inhibition of DAPK3 at 1 uM
[40] = biological target: Focal adhesion kinase 1 (Homo sapiens) (UniProt Q05397); assay: Inhibition of PTK2 at 1 uM
[41] = biological target: Calcium/calmodulin-dependent protein kinase type II subunit gamma (Homo sapiens) (UniProt Q13555); assay: Inhibition of CAMK2G at 1 uM
Chain of Calcium/calmodulin-dependent protein kinase type II subunit gamma (Homo sapiens) (Q13555 whole entry): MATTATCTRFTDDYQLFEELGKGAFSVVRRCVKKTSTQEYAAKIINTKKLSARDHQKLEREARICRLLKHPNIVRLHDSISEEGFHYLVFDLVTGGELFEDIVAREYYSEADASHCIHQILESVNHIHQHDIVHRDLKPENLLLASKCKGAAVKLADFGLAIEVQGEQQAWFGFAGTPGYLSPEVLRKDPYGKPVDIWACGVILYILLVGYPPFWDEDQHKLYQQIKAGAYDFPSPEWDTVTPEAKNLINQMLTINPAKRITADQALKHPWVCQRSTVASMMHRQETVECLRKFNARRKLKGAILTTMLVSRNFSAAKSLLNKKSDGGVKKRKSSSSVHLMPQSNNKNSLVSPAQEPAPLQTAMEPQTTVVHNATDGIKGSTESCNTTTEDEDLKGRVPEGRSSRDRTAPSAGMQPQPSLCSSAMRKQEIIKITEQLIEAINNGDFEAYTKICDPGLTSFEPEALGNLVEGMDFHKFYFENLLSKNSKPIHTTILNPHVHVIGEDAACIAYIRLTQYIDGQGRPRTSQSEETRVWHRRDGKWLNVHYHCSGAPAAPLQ
In short: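 Competition binding screen against a kinase panel, compound tested at a single concentration of 1 μM. Read-out is % competition, where higher scores mark stronger hits. Kinases not hit in the primary screen are reported as '<50'. No Kd values were determined.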

[42] = biological target: Mitogen-activated protein kinase kinase kinase kinase 5 (Homo sapiens) (UniProt Q9Y4K4); assay: Inhibition of MAP4K5 at 1 uM
[43] = biological target: Serine/threonine-protein kinase PAK 1 (Homo sapiens) (UniProt Q13153); assay: Inhibition of PAK1 at 1 uM
[44] = biological target: Tyrosine-protein kinase Fgr (Homo sapiens) (UniProt P09769); assay: Inhibition of FGR at 1 uM
Chain of Tyrosine-protein kinase Fgr (Homo sapiens) (P09769 2-529 limits assumed): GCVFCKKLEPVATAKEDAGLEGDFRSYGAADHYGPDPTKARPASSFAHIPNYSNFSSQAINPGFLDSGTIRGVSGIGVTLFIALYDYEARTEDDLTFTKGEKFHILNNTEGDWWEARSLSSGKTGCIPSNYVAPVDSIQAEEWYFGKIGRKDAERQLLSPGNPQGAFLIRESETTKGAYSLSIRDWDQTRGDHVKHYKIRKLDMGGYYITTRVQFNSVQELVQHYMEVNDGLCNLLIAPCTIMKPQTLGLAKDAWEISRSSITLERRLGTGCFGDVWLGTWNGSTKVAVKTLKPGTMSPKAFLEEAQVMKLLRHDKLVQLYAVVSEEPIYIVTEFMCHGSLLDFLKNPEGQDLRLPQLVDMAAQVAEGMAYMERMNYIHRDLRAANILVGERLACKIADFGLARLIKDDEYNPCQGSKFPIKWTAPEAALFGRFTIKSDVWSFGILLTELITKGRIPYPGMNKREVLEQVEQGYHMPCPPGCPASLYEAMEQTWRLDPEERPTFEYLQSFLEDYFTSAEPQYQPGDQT

[45] = biological target: Calcium/calmodulin-dependent protein kinase kinase 2 (Homo sapiens) (UniProt Q96RR4); assay: Inhibition of CAMKK2 at 1 uM

`CN1CCN(c2ccc(Nc3nc(N)c(C(=O)c4ccc5c(c4)OCCO5)s3)cc2)CC1` gave an inhibition [1] of under 50%, an inhibition [2] of under 50% and an inhibition [3] of under 50%. For the same molecule, the inhibition [4] was under 50%, the inhibition [5] was under 50% and the inhibition [6] was 87%. For the same molecule, the inhibition [7] was under 50%, the inhibition [8] was under 50% and the inhibition [9] was under 50%. The inhibition [10] was under 50%, the inhibition [11] was 89% and the inhibition [12] was under 50%. It also gave an inhibition [13] of under 50%, an inhibition [14] of 66% and an inhibition [15] of under 50%. For the same molecule, the inhibition [16] was under 50%, the inhibition [17] was under 50% and the inhibition [18] was 78%. The inhibition [19] was under 50%, the inhibition [20] was under 50% and the inhibition [21] was under 50%. It also gave an inhibition [22] of under 50%, an inhibition [23] of under 50% and an inhibition [24] of under 50%. It also gave an inhibition [25] of under 50%, an inhibition [26] of under 50% and an inhibition [27] of under 50%. The inhibition [28] was under 50%, the inhibition [29] was under 50% and the inhibition [30] was under 50%. It also gave an inhibition [31] of under 50%, an inhibition [32] of under 50% and an inhibition [33] of under 50%. The inhibition [34] was under 50%, the inhibition [35] was under 50% and the inhibition [36] was under 50%. For the same molecule, the inhibition [37] was under 50%, the inhibition [38] was 99% and the inhibition [39] was under 50%. It also gave an inhibition [40] of under 50%, an inhibition [41] of under 50% and an inhibition [42] of under 50%. It also gave an inhibition [43] of under 50%, an inhibition [44] of under 50% and an inhibition [45] of under 50%.
